Experimental findings from ChEMBL document CHEMBL3352314, “Synthesis and antiproliferative activity of 8-hydroxyquinoline derivatives containing a 1,2,3-triazole moiety” (Eur J Med Chem, 2014) are described below.

One data set concerns NCI/ADR-RES. Put plainly: Antiproliferative activity against human NCI/ADR-RES cells assessed as growth inhibition after 48 hrs by sulforhodamine B assay. It is filed as functional. An outline of the steps:
(§1)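 Cells in RPMI with penicillin:streptomycin added, exposed 48 h at 37 °C, 5% CO2 to 0.25, 2.5, 25 and 250 µg/mL compound in DMSO/RPMI (0.1% v/v). Doxorubicin (0.025–25 µg/mL) served as positive control. Cells were then fixed with 50% TCA and stained with sulforhodamine B, with protein read at 540 nm. Growth = 100×(T−T0)/(C−T0), using T0 and 48 h readings. GI50 was obtained by non-linear regression. Done in triplicate.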
For orientation: Sulforhodamine B stains cellular protein and so reports cell mass.

A short description of data set [1]: Antiproliferative activity against human PC3 cells assessed as growth inhibition after 48 hrs by sulforhodamine B assay. In kind it is functional. Conditions: PC-3, 48 h. An outline of the steps:
as §1

In the next data set the test system is U-251. Description: Antiproliferative activity against human U251 cells assessed as growth inhibition after 48 hrs by sulforhodamine B assay. In kind it is functional. Conditions: U-251, 48 h. An outline of the steps:
as §1

Another data set relates to MCF7. Description: Antiproliferative activity against human MCF7 cells assessed as growth inhibition after 48 hrs by sulforhodamine B assay. It is filed as functional. Conditions: MCF7, 48 h. An outline of the steps: as §1
Data set [2] in a line: Antiproliferative activity against human HaCaT cells assessed as growth inhibition after 48 hrs by sulforhodamine B assay. In kind it is cell-based. In short, it runs like this: as §1
Data set [3] relates to NCI-H460. Description: Antiproliferative activity against human NCI-H460 cells assessed as growth inhibition after 48 hrs by sulforhodamine B assay. In kind it is functional. Conditions: NCI-H460, 48 h. An outline of the steps:
as §1

Data set [4] has as its system HaCaT. Put plainly: Selectivity index, ratio of GI50 for human HaCaT cells to GI50 for human OVCAR3 cells. In kind it is functional.
The nature of data set [5]: Antiproliferative activity against human OVCAR3 cells assessed as growth inhibition after 48 hrs by sulforhodamine B assay. Conditions: OVCAR-3, 48 h. It is filed as functional. In short, it runs like this: as §1
In data set [6] the test system is HaCaT. Put plainly: Selectivity index, ratio of GI50 for human HaCaT cells to GI50 for human 786-0 cells. In kind it is functional.
The test system of data set [7] is HaCaT. Description: Selectivity index, ratio of GI50 for human HaCaT cells to GI50 for human PC3 cells. In kind it is functional.
The next data set deals with 786-0. Put plainly: Antiproliferative activity against human 786-0 cells assessed as growth inhibition after 48 hrs by sulforhodamine B assay. In kind it is functional. Conditions: 786-0, 48 h. In short, it runs like this: as §1
Data set [8] relates to NCI-H460. Description: Selectivity index, ratio of GI50 for human HaCaT cells to GI50 for human NCI-H460 cells. It is filed as functional.
Data set [9] relates to HaCaT. Put plainly: Selectivity index, ratio of GI50 for human HaCaT cells to GI50 for human MCF7 cells. In kind it is functional.
Data set [10] has as its system HaCaT. Description: Selectivity index, ratio of GI50 for human HaCaT cells to GI50 for human U251 cells. In kind it is functional.
Data set [11] relates to HaCaT. Description: Selectivity index, ratio of GI50 for human HaCaT cells to GI50 for human NCI/ADR-RES cells. It is filed as functional.

Values after ≈ are worked out from the molar mass of the structure shown. Some results are limits rather than exact numbers.

By GI50 is commonly meant the concentration that inhibits growth by half. As for `Ic1ccc(Cn2cc(CCCOc3cccc4cccnc34)nn2)cc1`, the GI50 was above 250 µg/mL in the data set with NCI/ADR-RES; 24.7 µg/mL (≈ 52.5 µM) in data set [1]; above 250 µg/mL with U-251; 25 µg/mL (≈ 53.2 µM) with MCF7; 24.6 µg/mL (≈ 52.3 µM) with NCI-H460 [3]; 24.7 µg/mL (≈ 52.5 µM) in data set [5]. The GI50 with 786-0 was determined as 22.6 µg/mL (≈ 48.1 µM). In addition, the GI50 at 48 h in data set [2] is above 250 µg/mL. For the same compound, the RatioGI50 was above 10.1 with HaCaT [4]; above 11.1 in the data set on HaCaT [6]; above 10.1 with HaCaT [7]; above 10.2 with NCI-H460 [8]; above 10 with HaCaT [9].
On to `Fc1ccc(Cn2cc(CCCOc3cccc4cccnc34)nn2)cc1`, for which the GI50 in the data set on NCI/ADR-RES is 49.4 µg/mL (≈ 136 µM); in data set [1], 20.1 µg/mL (≈ 55.5 µM); in the data set on U-251, 20.7 µg/mL (≈ 57.1 µM); in the data set with MCF7, 11.7 µg/mL (≈ 32.3 µM); in the data set on NCI-H460 [3], 34.4 µg/mL (≈ 94.9 µM); in [5], 23.1 µg/mL (≈ 63.7 µM). In addition, the GI50 in the data set with 786-0 amounted to 195 µg/mL (≈ 538 µM). In addition, the GI50 at 48 h in data set [2] worked out at 115 µg/mL (≈ 318 µM). Besides, the RatioGI50 in the data set on HaCaT [10] is reported as 5.6; in the data set with HaCaT [4], 5; in the data set on HaCaT [6], 0.6; with HaCaT [7], 5.7; in the data set on HaCaT [11] it was 2.3; in the data set on NCI-H460 [8], 3.3. Besides, in the data set on HaCaT [9], the RatioGI50 worked out at 9.8.
For `Clc1ccc(Cn2cc(CCCOc3cccc4cccnc34)nn2)cc1`, the GI50 in the data set on NCI/ADR-RES was determined as 11.6 µg/mL (≈ 30.6 µM); in [1], 3.6 µg/mL (≈ 9.5 µM); with U-251, 3.4 µg/mL (≈ 8.97 µM); with MCF7, 6.2 µg/mL (≈ 16.4 µM); with NCI-H460 [3], 11.2 µg/mL (≈ 29.6 µM); in data set [5] it was 8.1 µg/mL (≈ 21.4 µM). Besides, the concentration for 50% growth inhibition (GI50) in the data set with 786-0 was determined as 2.8 µg/mL (≈ 7.39 µM). Also, in data set [2], the GI50 at 48 h came to 4.2 µg/mL (≈ 11.1 µM). Moreover, the RatioGI50 in the data set on HaCaT [10] stood at 1.2; with HaCaT [4], 0.5; in the data set with HaCaT [6], 1.5; in the data set on HaCaT [7], 1.2; in the data set on HaCaT [11], 0.4; in the data set with NCI-H460 [8] it was 0.4. Besides, the RatioGI50 in the data set with HaCaT [9] stood at 0.7.
In the case of `Brc1ccc(Cn2cc(CCCOc3cccc4cccnc34)nn2)cc1`, the GI50 in the data set with NCI/ADR-RES was 25.8 µg/mL (≈ 60.9 µM); in [1], 8.4 µg/mL (≈ 19.8 µM); with U-251, 8.4 µg/mL (≈ 19.8 µM); in the data set on MCF7, 28 µg/mL (≈ 66.1 µM); in the data set with NCI-H460 [3], 11.7 µg/mL (≈ 27.6 µM); in [5] it was 27.2 µg/mL (≈ 64.3 µM). The GI50 in the data set with 786-0 stood at 25.9 µg/mL (≈ 61.2 µM). For the same compound, the GI50 at 48 h in data set [2] amounted to 29.2 µg/mL (≈ 69 µM). Also, the RatioGI50 with HaCaT [10] stood at 3.5; in the data set on HaCaT [4] it was 1.1; in the data set on HaCaT [6], 1.1; in the data set on HaCaT [7] it was 3.5; in the data set on HaCaT [11] it was 1.1; with NCI-H460 [8], 2.5. In addition, the RatioGI50 in the data set on HaCaT [9] is 1.
Consider `FC(F)(F)Oc1ccc(Cn2cc(CCCOc3cccc4cccnc34)nn2)cc1`, for which the GI50 in the data set with NCI/ADR-RES was 5.5 µg/mL (≈ 12.8 µM); in data set [1], 5 µg/mL (≈ 11.7 µM); with U-251, 9.8 µg/mL (≈ 22.9 µM); in the data set on MCF7, 3.1 µg/mL (≈ 7.24 µM); in the data set on NCI-H460 [3] it was 10.4 µg/mL (≈ 24.3 µM); in [5], 24.5 µg/mL (≈ 57.2 µM). For the same compound, in the data set on 786-0, the GI50 amounted to 7.9 µg/mL (≈ 18.4 µM). The concentration for 50% growth inhibition (GI50) at 48 h in [2] is 4 µg/mL (≈ 9.34 µM). Moreover, the RatioGI50 in the data set on HaCaT [10] worked out at 0.4; in the data set with HaCaT [4], 0.2; with HaCaT [6], 0.5; in the data set with HaCaT [7] it was 0.8; in the data set with HaCaT [11], 0.7; in the data set on NCI-H460 [8] it was 0.4. The RatioGI50 with HaCaT [9] stood at 1.3.
On to `Fc1ccc(Cn2cc(CCCOc3cccc4cccnc34)nn2)cc1F`, for which the GI50 in the data set with NCI/ADR-RES amounted to 42.1 µg/mL (≈ 111 µM); in [1] it was 6.6 µg/mL (≈ 17.4 µM); with U-251, 18.2 µg/mL (≈ 47.8 µM); with MCF7, 21.3 µg/mL (≈ 56 µM); in the data set with NCI-H460 [3], 23.7 µg/mL (≈ 62.3 µM); in data set [5], 63.5 µg/mL (≈ 167 µM). Further, the GI50 with 786-0 worked out at 8.5 µg/mL (≈ 22.3 µM). Besides, the GI50 at 48 h in data set [2] stood at 41.7 µg/mL (≈ 110 µM). The RatioGI50 is listed as 2.3 in the data set with HaCaT [10]; 0.7 in the data set with HaCaT [4]; 4.9 in the data set with HaCaT [6]; 6.3 in the data set on HaCaT [7]; 1 in the data set on HaCaT [11]; 1.8 in the data set with NCI-H460 [8]. Further, the RatioGI50 with HaCaT [9] came out at 1.9.
